In article PMC9926453 (Medicinal Chemistry Research, 2023):

What was measured:
Type in all cases: cell-based
[1] = tested on: MCF-7 breast cancer cells; assay: MTT antiproliferative assay, MCF-7; conditions: Homo sapiens, MCF7, 24 h, read-out: Antiproliferative activity (IC50) MCF-7
In short: (§1)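 Cells seeded at 2×10^3 per well and left 24 h to adhere, then exposed to test compound (0–100 µM, final) for 24 h at 37 °C. MTT added for 4 h, a second MTT addition followed by overnight incubation, and absorbance read at 540 nm. Growth compared with untreated cells; IC50 derived from dose-response curves.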

[2] = tested on: MDA-MB-231/ADR breast cancer cells; assay: MTT antiproliferative assay, MDA-MB-231/ADR; conditions: Homo sapiens, MDA-MB-231, 24 h, read-out: Antiproliferative activity (IC50) MDA-MB-231/ADR
In short: (§2)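 Cells were seeded at 2×10^3 per well and left to adhere for 24 h. Test compound was then added at 0–100 µM final, and cells were incubated for 24 h at 37 °C. MTT was added for 4 h, […]. Absorbance was read at 540 nm and growth compared with untreated cells. IC50 was taken from a dose-response curve.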

[3] = tested on: MDA-MB-231 breast cancer cells; assay: MTT antiproliferative assay, MDA-MB-231; conditions: Homo sapiens, MDA-MB-231, 24 h, read-out: Antiproliferative activity (IC50) MDA-MB-231
In short: as §2

[4] = tested on: normal MCF-10A breast cells; assay: MTT cytotoxicity towards normal breast cells; conditions: SI: IC50(MCF-10A)/IC50(MCF-7) or IC50(MCF-10A)/IC50(MDA-MB-231)
[5] = MTT cytotoxicity towards normal breast cells; conditions: human, MCF-10A normal breast cells
[6] = tested on: MCF-7, MDA-MB-231, MCF-7/ADR and MDA-MB-231/ADR breast cancer cell lines; assay: MTT antiproliferative assay, the four breast cancer cell lines taken together; conditions: Homo sapiens, read-out: IC50 range over the four breast cancer cell lines
In short: as §1

SMILES	IC50 [1]	IC50 [2]	IC50 [3]	Selectivity index (SI) [4]	IC50 at 24 h [5]	IC50 [6]
CCON=C1C(=O)N(CCCC(=O)OC2O[C@@H]3O[C@@]4(C)CC[C@H]5[C@H](C)CC[C@@H]([C@H]2C)[C@@]35OO4)c2ccc(C)cc21 (stereo partly drawn) [Hybrid 5g, (3R,5aS,6R,8aS,9R,12R,12aR)-3,6,9-trimethyldecahydro-12H-3,12-epoxy[1,2]dioxepino[4,3-i]isochromen-10-yl 4-(3-(ethoxyimino)-5-methyl-2-oxoindolin-1-yl)butanoate]	> 100 µM	> 100 µM	> 100 µM	–	–	–
CCON=C1C(=O)N(CCCC(=O)OC2O[C@@H]3O[C@@]4(C)CC[C@H]5[C@H](C)CC[C@@H]([C@H]2C)[C@@]35OO4)c2ccccc21 (stereo partly drawn) [Hybrid 5b, (3R,5aS,6R,8aS,9R,12R,12aR)-3,6,9-trimethyldecahydro-12H-3,12-epoxy[1,2]dioxepino[4,3-i]isochromen-10-yl 4-(3-(ethoxyimino)-2-oxoindolin-1-yl)butanoate]	1.27 µM	26.8 µM	15.1 µM	>78.74	> 100 µM	–
CCON=C1C(=O)N(CCCC(=O)OC2O[C@@H]3O[C@@]4(C)CC[C@H]5[C@H](C)CC[C@@H]([C@H]2C)[C@@]35OO4)c2ccc(OC)cc21 (stereo partly drawn) [Hybrid 5j, (3R,5aS,6R,8aS,9R,12R,12aR)-3,6,9-trimethyldecahydro-12H-3,12-epoxy[1,2]dioxepino[4,3-i]isochromen-10-yl 4-(3-(ethoxyimino)-5-methoxy-2-oxoindolin-1-yl)butanoate]	> 100 µM	> 100 µM	> 100 µM	–	–	–
CON=C1C(=O)N(CCCC(=O)OC2O[C@@H]3O[C@@]4(C)CC[C@H]5[C@H](C)CC[C@@H]([C@H]2C)[C@@]35OO4)c2ccc(F)cc21 (stereo partly drawn) [Hybrid 5d, (3R,5aS,6R,8aS,9R,12R,12aR)-3,6,9-trimethyldecahydro-12H-3,12-epoxy[1,2]dioxepino[4,3-i]isochromen-10-yl 4-(3-(methoxyimino)-5-fluoro-2-oxoindolin-1-yl)butanoate]	6.07 µM	> 100 µM	> 100 µM	–	> 100 µM	–
C[C@@H]1CC[C@H]2[C@@H](C)C(=O)O[C@@H]3O[C@@]4(C)CC[C@@H]1[C@]32OO4 [ART, Artemisinin, reference compound]	> 100 µM	> 100 µM	> 100 µM	–	> 100 µM	> 100 µM
C[C@@H]1CC[C@H]2[C@@H](C)C(OC(=O)CCCN3C(=O)C(=NOCc4ccccc4)c4cc(F)ccc43)O[C@@H]3O[C@@]4(C)CC[C@@H]1[C@]32OO4 (stereo partly drawn) [Hybrid 5f, (3R,5aS,6R,8aS,9R,12R,12aR)-3,6,9-trimethyldecahydro-12H-3,12-epoxy[1,2]dioxepino[4,3-i]isochromen-10-yl 4-(3-((benzyloxy)imino)-5-fluoro-2-oxoindolin-1-yl)butanoate]	18.3 µM	> 100 µM	> 100 µM	>5.46	> 100 µM	–
C[C@H]1[C@@H](O)O[C@@H]2O[C@@]3(C)CC[C@H]4[C@H](C)CC[C@@H]1[C@@]24OO3 [DHA, Dihydroartemisinin, reference compound]	28.3 µM	82.8 µM	48.8 µM	>3.53	> 100 µM	14.8 to 82.8 µM
CCON=C1C(=O)N(CCCC(=O)OC2O[C@@H]3O[C@@]4(C)CC[C@H]5[C@H](C)CC[C@@H]([C@H]2C)[C@@]35OO4)c2ccc(F)cc21 (stereo partly drawn) [Hybrid 5e, (3R,5aS,6R,8aS,9R,12R,12aR)-3,6,9-trimethyldecahydro-12H-3,12-epoxy[1,2]dioxepino[4,3-i]isochromen-10-yl 4-(3-(ethoxyimino)-5-fluoro-2-oxoindolin-1-yl)butanoate]	15.9 µM	> 100 µM	8.12 µM	>6.29	> 100 µM	–
C[C@@H]1CC[C@H]2[C@@H](C)C(OC(=O)CCCN3C(=O)C(=NOCc4ccccc4)c4ccccc43)O[C@@H]3O[C@@]4(C)CC[C@@H]1[C@]32OO4 (stereo partly drawn) [Hybrid 5c, (3R,5aS,6R,8aS,9R,12R,12aR)-3,6,9-trimethyldecahydro-12H-3,12-epoxy[1,2]dioxepino[4,3-i]isochromen-10-yl 4-(3-((benzyloxy)imino)-2-oxoindolin-1-yl)butanoate]	> 100 µM	3.95 µM	2.39 µM	–	> 100 µM	–
COc1ccc2c(c1)C(=NOCc1ccccc1)C(=O)N2CCCC(=O)OC1O[C@@H]2O[C@@]3(C)CC[C@H]4[C@H](C)CC[C@@H]([C@H]1C)[C@@]24OO3 (stereo partly drawn) [Hybrid 5k, (3R,5aS,6R,8aS,9R,12R,12aR)-3,6,9-trimethyldecahydro-12H-3,12-epoxy[1,2]dioxepino[4,3-i]isochromen-10-yl 4-(3-((benzyloxy)imino)-5-methoxy-2-oxoindolin-1-yl)butanoate]	> 100 µM	> 100 µM	> 100 µM	–	–	–
CON=C1C(=O)N(CCCC(=O)OC2O[C@@H]3O[C@@]4(C)CC[C@H]5[C@H](C)CC[C@@H]([C@H]2C)[C@@]35OO4)c2ccc(OC)cc21 (stereo partly drawn) [Hybrid 5i, (3R,5aS,6R,8aS,9R,12R,12aR)-3,6,9-trimethyldecahydro-12H-3,12-epoxy[1,2]dioxepino[4,3-i]isochromen-10-yl 4-(5-methoxy-3-(methoxyimino)-2-oxoindolin-1-yl)butanoate]	> 100 µM	> 100 µM	> 100 µM	–	–	–
C[C@@H]1CC[C@H]2[C@@H](C)C(OC(=O)CCCN3C(=O)C(=O)c4cc(F)ccc43)O[C@@H]3O[C@@]4(C)CC[C@@H]1[C@]32OO4 (stereo partly drawn) [Hybrid 4b, (3R,5aS,6R,8aS,9R,12R,12aR)-3,6,9-trimethyldecahydro-12H-3,12-epoxy[1,2]dioxepino[4,3-i]isochromen-10-yl 4-(5-fluoro-2,3-dioxoindolin-1-yl)butanoate]	13.1 µM	> 100 µM	50 µM	>7.62	> 100 µM	–
Cc1ccc2c(c1)C(=NOCc1ccccc1)C(=O)N2CCCC(=O)OC1O[C@@H]2O[C@@]3(C)CC[C@H]4[C@H](C)CC[C@@H]([C@H]1C)[C@@]24OO3 (stereo partly drawn) [Hybrid 5h, (3R,5aS,6R,8aS,9R,12R,12aR)-3,6,9-trimethyldecahydro-12H-3,12-epoxy[1,2]dioxepino[4,3-i]isochromen-10-yl 4-(3-((benzyloxy)imino)-5-methyl-2-oxoindolin-1-yl)butanoate]	> 100 µM	> 100 µM	> 100 µM	–	–	–
COc1cccc2c1C(=O)c1c(O)c3c(c(O)c1C2=O)C[C@@](O)(C(=O)CO)C[C@@H]3O[C@H]1C[C@H](N)[C@H](O)[C@H](C)O1 [ADR, Adriamycin, reference compound]	18.9 µM	> 100 µM	3.38 µM	3.64	68.8 µM	–
CON=C1C(=O)N(CCCC(=O)OC2O[C@@H]3O[C@@]4(C)CC[C@H]5[C@H](C)CC[C@@H]([C@H]2C)[C@@]35OO4)c2ccccc21 (stereo partly drawn) [Hybrid 5a, (3R,5aS,6R,8aS,9R,12R,12aR)-3,6,9-trimethyldecahydro-12H-3,12-epoxy[1,2]dioxepino[4,3-i]isochromen-10-yl 4-(3-(methoxyimino)-2-oxoindolin-1-yl)butanoate]	19.1 µM	52.2 µM	> 100 µM	>5.23	> 100 µM	–
C[C@@H]1CC[C@H]2[C@@H](C)C(OC(=O)CCCN3C(=O)C(=O)c4ccccc43)O[C@@H]3O[C@@]4(C)CC[C@@H]1[C@]32OO4 (stereo partly drawn) [Hybrid 4a, (3R,5aS,6R,8aS,9R,12R,12aR)-3,6,9-trimethyldecahydro-12H-3,12-epoxy[1,2]dioxepino[4,3-i]isochromen-10-yl 4-(2,3-dioxoindolin-1-yl)butanoate]	13.6 µM	49.6 µM	14.9 µM	>7.33	> 100 µM	–
COc1ccc2c(c1)C(=O)C(=O)N2CCCC(=O)OC1O[C@@H]2O[C@@]3(C)CC[C@H]4[C@H](C)CC[C@@H]([C@H]1C)[C@@]24OO3 (stereo partly drawn) [Hybrid 4d, (3R,5aS,6R,8aS,9R,12R,12aR)-3,6,9-trimethyldecahydro-12H-3,12-epoxy[1,2]dioxepino[4,3-i]isochromen-10-yl 4-(5-methoxy-2,3-dioxoindolin-1-yl)butanoate]	18.1 µM	20.1 µM	15.1 µM	>5.52	> 100 µM	–
Cc1ccc2c(c1)C(=O)C(=O)N2CCCC(=O)OC1O[C@@H]2O[C@@]3(C)CC[C@H]4[C@H](C)CC[C@@H]([C@H]1C)[C@@]24OO3 (stereo partly drawn) [Hybrid 4c, (3R,5aS,6R,8aS,9R,12R,12aR)-3,6,9-trimethyldecahydro-12H-3,12-epoxy[1,2]dioxepino[4,3-i]isochromen-10-yl 4-(5-methyl-2,3-dioxoindolin-1-yl)butanoate]	> 100 µM	> 100 µM	32.9 µM	–	–	–
